Screening results (PubChem BioAssay)
bCat KO growth – primary screen for growth suppressors in beta-catenin knockout HCT116 cells (colon tumor, human); HCT116 beta-catenin knockout viability, CellTiter-Glo, 60 h; active compounds read low; viability, % at 10 µM; AID 818, 2007; 140,000 tested, 1.5% active;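 active = viability at or under a set limit, the compound median less 4 SD, cut at about 6% in these data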
Candida biofilm – clotrimazole potentiators killing Candida biofilms, primary screen, with clotrimazole, Alamar Blue | C. albicans biofilm + clotrimazole | inhibition, % at 6 µM | 85,000 tested, 0.14% active;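 active = inhibition above 20%; inactive = inhibition below 20%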;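 note: preformed 24 hr biofilms exposed to compound for 48 hr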
HUVEC inhibit – inhibitors of HUVEC proliferation, primary screen, cell-based, 384-well; CellTiter-Glo luminescence, 72 h; active compounds read low; viability, % at 10 µM (by protocol); 86,000 tested, 1.1% active;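 active = viability at or below 30%; inactive = viability above 30%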
H69AR inhibit – proliferation blockers of H69AR lung cancer cells, primary screen, cell-based, human, 86K library; 85,000 tested, 6% active; AID 598, 2007; viability, % at 10 µM; H69AR lung tumor viability, ATP luminescence, 72 h; active compounds read low;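 active = viability at or below 40%; inactive = viability above 40%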;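 note: multidrug resistant small cell line overexpressing MRP-1 efflux transporter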
Lung fibro prol – antiproliferative effect on LL 47 fibroblasts – human, LL 47 cells, CellTiter-Glo luminescence, primary screen; 85,000 tested, 1.1% active; LL 47 human lung fibroblast viability, ATP luminescence; active compounds read low; viability, % at 10 µM;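 active = viability at or below 50% in the single dose screen; inactive = viability above 50%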;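 note: compound exposure lasted 72 h before the ATP readout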
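Test system: LL 47 human lung fibroblasts / Incubation: 72 h compound exposure at 37 °C after overnight plating / Technique: luminescent ATP detection, CellTiter-Glo / Compound dosing: 0.1% DMSO in all compound wells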
HCT116 PTEN-null – growth suppression of PTEN-null HCT116, primary screen, cell-based, CellTiter-Glo | 140,000 tested, 1.2% active | viability, % at 10 µM | AID 827, 2007 | HCT116 PTEN-null viability, 60 h; active compounds read low;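 active = viability at or below a set limit, 4 SD under the median of all tested compounds, cut at about 3.7% in these data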;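 note: PTEN knockout HCT116 line with beta catenin targeted HCT116 as companion control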
Numbers stand for hits. The full list was thinned out, with hits kept by preference.

COc1ccc(S(=O)(=O)NCCc2nnc3ccc(SCC(=O)Nc4nc(C)cs4)nn23)cc1 was read as bCat KO growth inactive and HCT116 PTEN-null inactive.
Cc1oc2c(cc(NS(=O)(=O)c3ccc4c5c(cccc35)C(=O)N4)c3ccccc32)c1C(=O)OC(C)C was read as bCat KO growth inactive, Candida biofilm inactive, HUVEC inhibit inactive, H69AR inhibit 31, Lung fibro prol inactive and HCT116 PTEN-null inactive.
For CC1CC(C)(C)Nc2ccc(OC(=O)c3ccco3)cc21 (stereo not given) the results were bCat KO growth 0.8, Candida biofilm inactive, HUVEC inhibit 5.7, H69AR inhibit 1.1, Lung fibro prol 1.7 and HCT116 PTEN-null 0.7.
For N=C(CC1CC(=O)NC(=O)C1)C1=C(O)CCCC1=O the results were bCat KO growth inactive and HCT116 PTEN-null inactive.
For NC(=S)Nc1ccc(Oc2ccc(NC(N)=S)cc2)cc1 the results were bCat KO growth inactive and HCT116 PTEN-null inactive.
`CNC(=S)N/N=C1\C(=O)c2cccc3cccc1c23` gave bCat KO growth 2.6, Candida biofilm inactive, HUVEC inhibit inactive, H69AR inhibit 13, Lung fibro prol 46 and HCT116 PTEN-null 1.2.
Screening CC(=O)Cc1nsc(NC(=O)c2ccc(-c3ccc(Cl)cc3Cl)o2)n1 returned bCat KO growth inactive, Candida biofilm inactive, HUVEC inhibit inactive, H69AR inhibit inactive, Lung fibro prol inactive and HCT116 PTEN-null inactive.
`O=C(CCN1CCc2ccccc2C(c2ccccc2)C1)c1ccc2c(c1)OCCO2` (stereo not given) gave bCat KO growth inactive, Candida biofilm inactive, HUVEC inhibit inactive, H69AR inhibit 1.6, Lung fibro prol inactive and HCT116 PTEN-null inactive.
Screening Cc1cc(=O)oc2c(C(=O)/C=C\c3cccs3)c(O)ccc12 returned bCat KO growth inactive and HCT116 PTEN-null inactive.
For O=c1c2ccccc2nc(SCc2ccccc2)n1Cc1ccco1 the results were bCat KO growth inactive, Candida biofilm inactive, HUVEC inhibit inactive, H69AR inhibit inactive, Lung fibro prol inactive and HCT116 PTEN-null inactive.
Screening Fc1ccc2[nH]c3c(N4CCN(C5CCCCC5)CC4)ncnc3c2c1 returned bCat KO growth inactive, Candida biofilm inactive, HUVEC inhibit inactive, H69AR inhibit inactive, Lung fibro prol inactive and HCT116 PTEN-null inactive.
O=C1CC(N2CCC(O)(c3ccc(Cl)cc3)CC2)C(=O)N1Cc1ccc(N2CCCC2=O)cc1 (stereo not given) was read as bCat KO growth inactive, Candida biofilm inactive, HUVEC inhibit inactive, H69AR inhibit inactive, Lung fibro prol inactive and HCT116 PTEN-null inactive.
`COc1cc(/C=C/C(=O)c2cccc([N+](=O)[O-])c2)cc(OC)c1OC` gave bCat KO growth 2.1 and HCT116 PTEN-null 1.4.
O=C(Nc1ccc(N2CCCCC2)c(C(=O)O)c1)c1ccco1 was read as bCat KO growth inactive, Candida biofilm inactive, HUVEC inhibit inactive, H69AR inhibit inactive, Lung fibro prol inactive and HCT116 PTEN-null inactive.
Screening Cc1ccc(-c2nnn(CC(=O)N(Cc3cccs3)C(C(=O)NC3CCCC3)c3ccco3)n2)o1 (stereo not given) returned bCat KO growth inactive, Candida biofilm inactive, HUVEC inhibit inactive, H69AR inhibit inactive, Lung fibro prol inactive and HCT116 PTEN-null inactive.
Screening CCOc1ccc(N(CC(=O)Nc2ccc3c(c2)OCCO3)S(=O)(=O)c2c(C)noc2C)cc1 returned bCat KO growth inactive, Candida biofilm inactive, HUVEC inhibit inactive, H69AR inhibit inactive, Lung fibro prol inactive and HCT116 PTEN-null inactive.
COc1ccc(CC(=O)Nc2ccc(-c3noc(COc4ccccc4C)n3)cc2)cc1 was read as bCat KO growth inactive, Candida biofilm inactive, HUVEC inhibit inactive, H69AR inhibit inactive, Lung fibro prol inactive and HCT116 PTEN-null inactive.
NS(=O)(=O)c1ccc(CCNC(=O)Nc2ccc(Cl)c(Cl)c2)cc1 was read as bCat KO growth inactive, Candida biofilm inactive, HUVEC inhibit inactive, H69AR inhibit 19, Lung fibro prol inactive and HCT116 PTEN-null inactive.
For COc1ccc([N+](=O)[O-])cc1NC(=O)c1ccc(N(Cc2ccccc2Cl)S(C)(=O)=O)cc1 the results were bCat KO growth inactive and HCT116 PTEN-null inactive.
COc1ccc(S(=O)(=O)Nc2ccccc2C(F)(F)F)cc1 was read as bCat KO growth inactive, Candida biofilm inactive, HUVEC inhibit inactive, H69AR inhibit inactive, Lung fibro prol inactive and HCT116 PTEN-null inactive.
Screening Cc1ccccc1NC1=C/C(=N\S(=O)(=O)c2cccs2)c2ccccc2C1=O returned bCat KO growth 1.5 and HCT116 PTEN-null 1.9.
Screening CN1CCc2c(sc3c2C(=O)NC(c2cn(Cc4ccccc4)c4ccccc24)N3)C1 (stereo not given) returned bCat KO growth inactive, Candida biofilm inactive, HUVEC inhibit inactive, H69AR inhibit 3.4, Lung fibro prol inactive and HCT116 PTEN-null inactive.
Screening Cc1cc(C)c(C)c(OCCCN(C)C)c1 returned bCat KO growth inactive and HCT116 PTEN-null inactive.
`CC(=O)Nc1nc(C)c(-c2csc(Nc3cccc([N+](=O)[O-])c3)n2)s1` gave bCat KO growth 1.8 and HCT116 PTEN-null 1.7.
For Cc1ccc2cc(CN(CC3CCCO3)S(=O)(=O)c3ccccc3)c3nnnn3c2c1 (stereo not given) the results were bCat KO growth inactive, Candida biofilm inactive, HUVEC inhibit inactive, H69AR inhibit 12.2, Lung fibro prol inactive and HCT116 PTEN-null inactive.
For CCOC(=O)N1CCN(C(=O)c2ccc(NS(C)(=O)=O)cc2)CC1 the results were bCat KO growth inactive, Candida biofilm inactive, HUVEC inhibit inactive, H69AR inhibit inactive, Lung fibro prol inactive and HCT116 PTEN-null inactive.
Cc1ccsc1/C=C/c1ccc2cccc(O)c2n1 was read as bCat KO growth 5.0, Candida biofilm inactive, HUVEC inhibit inactive, H69AR inhibit 17.7, Lung fibro prol 44.9 and HCT116 PTEN-null inactive.
`Nc1c(N(C(=O)Nc2ccc(Cl)c(Cl)c2)C2CCCC2)c(=O)[nH]c(=O)n1Cc1ccccc1` gave bCat KO growth 1.4 and HCT116 PTEN-null 1.4.
Screening O=C(Nc1nc(-c2ccccn2)cs1)c1ccc(Cl)s1 returned bCat KO growth inactive, Candida biofilm inactive, HUVEC inhibit 28, H69AR inhibit 2.9, Lung fibro prol 28 and HCT116 PTEN-null inactive.
Screening CCCCSc1nc(NCc2ccco2)c2c3c(sc2n1)COC(C)(C)C3 returned bCat KO growth inactive, Candida biofilm inactive, HUVEC inhibit inactive, H69AR inhibit inactive, Lung fibro prol inactive and HCT116 PTEN-null inactive.
`CCCOC(=O)c1ccc(Oc2c(-c3ccc(O)cc3O)n[nH]c2C)cc1` gave bCat KO growth inactive, Candida biofilm inactive, HUVEC inhibit inactive, H69AR inhibit inactive, Lung fibro prol inactive and HCT116 PTEN-null inactive.
